Test results published in ChEMBL document CHEMBL1250508, “Synthesis and cytotoxic potency of novel tris(1-alkylindol-3-yl)methylium salts: role of N-alkyl substituents” (Bioorg Med Chem, 2010).
Active and inactive are the calls of the source. The rule behind the calls is not given here.

Tests used:
[1] = test system: HCT-116; experiment: Cytotoxicity against human HCT116 cells after 72 hrs by MTT assay; assay type: functional, cell-based; details: HCT-116, 72 h
How it was run: (§1)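 Tumour lines were grown in DMEM with 5% fetal calf serum, 2 mM L-glutamine, penicillin and streptomycin at 37 °C, 5% CO2, and used in log phase. 5×10^3 cells per well were exposed to serial concentrations (each in triplicate; 10 mM DMSO stocks diluted in water) or 0.1% DMSO for 72 h. MTT was added for 2 h, formazan dissolved in DMSO, and A540 read. IC50 was taken at 50% viability versus vehicle.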

[2] = test system: K562; experiment: Cytotoxicity against human K562 cells after 72 hrs by MTT assay; assay type: functional, cell-based; details: K562, 72 h; how it was run: as §1
[3] = test system: HCT-116; experiment: Induction of apoptosis in human HCT116 cells assessed as loss of DNA integrity at 1 uM after 24 to 48 hrs using Annexin V-FITC staining by flow cytometry; assay type: functional, cell-based
[4] = test system: HCT-116; experiment: Induction of apoptosis in p53 deficient human HCT116 cells at 1 uM after 24 to 48 hrs using Annexin V-FITC staining by flow cytometry; assay type: functional, cell-based
[5] = test system: HCT-116; experiment: Induction of apoptosis in human HCT116 cells assessed as programmed cell death at 1 uM after 24 to 48 hrs using Annexin V-FITC staining by flow cytometry; assay type: functional, cell-based
How it was run: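 HCT116 cells were plated at 5×10^4 per well overnight, given 1 µM for 24–48 h at 37 °C, 5% CO2 (controls without drug), washed with cold saline and harvested. One aliquot was stained with Annexin V-FITC per the manufacturer and analysed by flow cytometry.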

[6] = test system: HCT-116; experiment: Induction of apoptosis in human HCT116 cells assessed as internucleosomal DNA fragmentation at 1 uM after 24 to 48 hrs by agarose gel by electrophoresis; assay type: functional, cell-based
How it was run: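 HCT116 cells were seeded at 5×10^4 per well overnight and treated with 1 µM for 24–48 h, with drug-free controls. Cells were lysed for 30 min on ice in 350 mM NaCl, 20 mM Tris-HCl pH 7.4, 2 mM MgCl2, 1 mM DTT and 0.5% NP-40. DNA was phenol-chloroform extracted, ethanol/sodium acetate precipitated, and run on a 1% agarose gel.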

[7] = test system: HCT-116; experiment: Induction of apoptosis in human HCT116 cells assessed as increase of hypodiploid nuclei at sub-G1 phase at 1 uM after 24 to 48 hrs […] by flow cytometry; assay type: functional, cell-based
How it was run: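 HCT116 cells were seeded at 5×10^4 per well overnight, then exposed to 1 µM for 24–48 h at 37 °C with drug-free controls. Cells were washed in cold saline and lysed in 0.1% sodium citrate, 0.3% NP-40, 50 µg/ml RNase A and 10 µg/ml propidium iodide. Flow cytometry on FL2 gave the percentage of hypodiploid (sub-G1) nuclei.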

[8] = test system: SK-BR-3; experiment: Cytotoxicity against human SK-BR-3 cells after 72 hrs by MTT assay; assay type: functional, cell-based; how it was run: as §1
[9] = test system: SK-OV-3; experiment: Cytotoxicity against human SKOV3 cells after 72 hrs by MTT assay; assay type: functional, cell-based; how it was run: as §1
[10] = test system: Fem-X; experiment: Cytotoxicity against human Fem-X cells after 72 hrs by MTT assay; assay type: functional, cell-based; how it was run: as §1
[11] = test system: MCF7; experiment: Cytotoxicity against human MCF7 cells after 72 hrs by MTT assay; assay type: functional, cell-based; how it was run: as §1
[12] = test system: Mel-Kor; experiment: Cytotoxicity against human Mel-Kor cells after 72 hrs by MTT assay; assay type: functional, cell-based; how it was run: as §1
[13] = test system: Jurkat; experiment: Cytotoxicity against human Jurkat cells after 72 hrs by MTT assay; assay type: functional, cell-based; how it was run: as §1
[14] = test system: PBL; experiment: Cytotoxicity against human PBL cells after 72 hrs by MTT assay; assay type: cell-based
How it was run: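 Lymphocytes were freshly isolated from peripheral blood of four healthy donors and pooled. 5×10^3 cells per well were treated with increasing concentrations in triplicate (DMSO stocks diluted in water) or 0.1% DMSO vehicle for 72 h. MTT was added for 2 h, then formazan dissolved in DMSO and read at 540 nm. IC50 was the concentration giving 50% viability relative to vehicle.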

CCn1cc([C+](c2cn(CC)c3ccccc23)c2cn(CC)c3ccccc23)c2ccccc21
IC50 [1]: 1300 nM | IC50 [2]: 200 nM

c1ccc(Cn2cc([C+](c3cn(Cc4ccccc4)c4ccccc34)c3cn(Cc4ccccc4)c4ccccc34)c3ccccc32)cc1
IC50 [1]: 15000 nM | IC50 [2]: 9300 nM

Cn1cc([C+](c2cn(C)c3ccccc23)c2cn(C)c3ccccc23)c2ccccc21
IC50 [1]: 3200 nM | IC50 [2]: 3200 nM

c1ccc2c([C+](c3c[nH]c4ccccc34)c3c[nH]c4ccccc34)c[nH]c2c1
IC50 [1]: 2300 nM | IC50 [2]: 1600 nM

CCCCn1cc([C+](c2cn(CCCC)c3ccccc23)c2cn(CCCC)c3ccccc23)c2ccccc21
IC50 [1]: 300 nM | IC50 [2]: 90 nM

CCCCCCn1cc([C+](c2cn(CCCCCC)c3ccccc23)c2cn(CCCCCC)c3ccccc23)c2ccccc21
IC50 [1]: 300 nM | IC50 [2]: 74 nM

CCCn1cc([C+](c2cn(CCC)c3ccccc23)c2cn(CCC)c3ccccc23)c2ccccc21
IC50 [1]: 1000 nM | IC50 [2]: 200 nM

CCCCCn1cc([C+](c2cn(CCCCC)c3ccccc23)c2cn(CCCCC)c3ccccc23)c2ccccc21
Activity [3]: Active | Activity [4]: Active | Activity [5]: Active | Activity [6]: Active | Activity [7]: Active | Activity [8]: Active | Activity [9]: Active | Activity [10]: Active | Activity [11]: Active | Activity [12]: Active | Activity [13]: Active | IC50 [1]: 150 nM | IC50 [2]: 50 nM | Activity [14]: Non-toxic

CCCCCCCCCCn1cc([C+](c2cn(CCCCCCCCCC)c3ccccc23)c2cn(CCCCCCCCCC)c3ccccc23)c2ccccc21
IC50 [1]: 16400 nM | IC50 [2]: 12400 nM
